The values below come from ChEMBL document CHEMBL4152363, “Andrographolide derivative as STAT3 inhibitor that protects acute liver damage in mice” (Bioorg Med Chem, 2018).

Calls of active or inactive are those of the source. The calls are words filed in the database; no cut-off is given here.

For series [1], the system named is Mus musculus. As to the kind of experiment: Toxicity in Balb/c mouse assessed as change in body weight at 30 mg/kg, po qd for 7 days. The note with it: in vivo, 168 h. Format: organism-based. Summed up:
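Male BalB/C mice (20–25 g, 6–8 weeks, 1-week acclimation) dosed orally 30 mg/kg once daily 7 days, then subcutaneous CCl4 (40% in olive oil, 10 ml/kg); body weight tracked during treatment; S.E.M.; two independent experiments, n=5.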

Series [2] has as its target T1, Signal transducer and activator of transcription 1-alpha/beta (Homo sapiens) (UniProt P42224).
T1 sequence (whole entry): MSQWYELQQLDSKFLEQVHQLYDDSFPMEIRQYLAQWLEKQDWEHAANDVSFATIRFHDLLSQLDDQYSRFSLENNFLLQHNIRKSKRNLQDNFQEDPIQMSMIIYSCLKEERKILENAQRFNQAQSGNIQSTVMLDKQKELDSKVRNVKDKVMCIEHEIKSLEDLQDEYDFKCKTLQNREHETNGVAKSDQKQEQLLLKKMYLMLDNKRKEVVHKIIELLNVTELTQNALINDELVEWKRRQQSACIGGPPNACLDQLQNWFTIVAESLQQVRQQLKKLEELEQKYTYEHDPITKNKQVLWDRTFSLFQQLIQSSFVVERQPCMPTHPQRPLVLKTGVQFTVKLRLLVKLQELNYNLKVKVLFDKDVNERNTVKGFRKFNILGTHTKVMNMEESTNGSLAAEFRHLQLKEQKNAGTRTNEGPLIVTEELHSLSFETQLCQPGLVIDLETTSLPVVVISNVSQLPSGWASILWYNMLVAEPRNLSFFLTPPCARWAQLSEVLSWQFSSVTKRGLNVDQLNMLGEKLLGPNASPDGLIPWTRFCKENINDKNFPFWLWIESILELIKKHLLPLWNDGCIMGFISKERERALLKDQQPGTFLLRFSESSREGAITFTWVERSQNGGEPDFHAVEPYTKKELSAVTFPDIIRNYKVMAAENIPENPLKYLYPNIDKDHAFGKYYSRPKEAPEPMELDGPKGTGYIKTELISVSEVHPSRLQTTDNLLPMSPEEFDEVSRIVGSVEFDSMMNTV
Description: Inhibition of IFNgamma-stimulated STAT1 phosphorylation at Tyr701 residues in human AD293 cell lysates incubated with IFNgamma followed by compound addition at 10 uM by Western blot analysis. Summed up:
(§1)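 AD-293 cells treated with 1 μg/mL IFN-γ alone or with compounds at 10 μM; phospho- and total STAT1 and STAT3 assessed by western blot; representative of at least three independent experiments.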

Series [3] has as its system Mus musculus. Description: Reduction in SMAD4 mRNA expression level in liver of CCL4-induced acute liver damage in Balb/c mouse at 30 mg/kg, po qd for 7 days measured after 16 hrs post CCL4 challenge by qRT-PCR method. The series is classed as functional, organism-based. Summed up: (§2)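 Mice given 30 mg/kg orally once daily 7 days before sc CCl4 (40% in olive oil, 10 ml/kg); livers harvested 16 h later, PBS-washed, stored at −70 °C for RNA extraction and transcript quantification; n=5, two independent experiments.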

The test system of series [4] is Mus musculus. Description: Reduction in serum AST level in CCL4-induced acute liver damage in Balb/c mouse at 30 mg/kg, po qd for 7 days measured after 16 hrs post CCL4 challenge […]. Format: functional, organism-based.
For series [5], the system named is Mus musculus. Description: Hepatoprotective activity against CCL4-induced acute liver damage in Balb/c mouse assessed as increase in number of Ki67 positive cells at 30 mg/kg, po qd for 7 days measured after 16 hrs post CCL4 challenge by hematoxylin staining based immunohistochemistry method. The series is classed as functional, organism-based. The procedure, abridged:
(§3)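 Liver sections from mice dosed orally 30 mg/kg daily 7 days then sc CCl4, killed 16 h after; H2O2 block, goat serum/BSA/gelatin blocking 1 h RT, primary antibody (α-SMA, Ki67, PCNA or STAT3) 4 °C overnight, HRP secondary, DAB, hematoxylin counterstain; >30 fields at 400× quantified; n=5.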

Series [6] deals with T2, Signal transducer and activator of transcription 3 (Homo sapiens, UniProt P40763). As to the kind of experiment: Inhibition of IFNgamma-stimulated STAT3 activation in human HeLa cells incubated with IFNgamma for 16 hrs followed by compound addition measured after 24 hrs by luciferase reporter gene assay. Format: cell-based. The procedure, abridged:
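AD-293 or HeLa cells in DMEM/10% FBS stimulated with 20 pg/mL IFN-γ; compound treatment 24 h; luciferase activity measured in cell extracts; EC50 derived.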

The test system of series [7] is Mus musculus. As to the kind of experiment: Reduction in Col1a1 mRNA expression level in CCL4-induced acute liver damage in Balb/c mouse at 30 mg/kg, po qd for 7 days measured after 16 hrs post CCL4 challenge by qRT-PCR method. Format: functional, organism-based. Summed up: as §2
Series [8] relates to Mus musculus. As to the kind of experiment: Antifibrotic activity in CCL4-induced acute liver damage Balb/c mouse model assessed as decrease in alpha-SMA expression in areas surrounding blood vessels at 30 mg/kg, po qd for 7 days measured after 16 hrs post CCL4 challenge by masson trichome staining based assay. The series is classed as functional, organism-based. The following applies: in the assay text read “immunohistochemistry” for “masson trichome staining based assay”. Summed up: as §3

The target of series [9] is T2, Signal transducer and activator of transcription 3. Description: Inhibition of STAT3 in human AD293 cells assessed as decrease in TGFbeta-stimulated SMAD2/3 activation up to 10 uM incubated for 16 hrs by luciferase reporter gene assay relative to control. The series is classed as cell-based. The procedure, abridged:
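AD-293 cells carrying SMAD2/3 promoter in pGL4.20 luciferase vector, stimulated with TGF-β 100 ng/ml for 16 h with compound up to 10 µM; luciferase activity measured in cell extracts.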

The subject of series [10] is Mus musculus. As to the kind of experiment: Reduction in MMP9 mRNA expression level in CCL4-induced acute liver damage in Balb/c mouse at 30 mg/kg, po qd for 7 days measured after 16 hrs post CCL4 challenge by qRT-PCR method. Format: functional, organism-based. The procedure, abridged:
as §2

For series [11], the target named is T2, Signal transducer and activator of transcription 3. As to the kind of experiment: Inhibition of IFNgamma-stimulated STAT3 phosphorylation at Tyr705 residues in human AD293 cell lysates incubated with IFNgamma followed by compound addition at 10 uM by Western blot analysis. Summed up: as §1
The subject of another series is AD293. Description: Cytotoxicity against human AD293 cells. The series is classed as cell-based. The following applies: ad293. Summed up: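 AD-293 or HeLa cells grown in high-glucose DMEM with 10% FBS and 1% penicillin-streptomycin; compound exposure 24 h; cytotoxicity reported as CC10.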
Series [12] has as its target T2, Signal transducer and activator of transcription 3. Description: Inhibition of IL-6 stimulated STAT3 activation in human AD293 cells incubated with IL-6 for 16 hrs followed by compound addition measured after 6 hrs by luciferase reporter gene assay. The series is classed as cell-based. The procedure, abridged:
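AD-293 cells stimulated with 2.5 μg/mL IL-6; compound treatment 6 h; luciferase activity read from cell extracts; EC50 derived.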

T2 sequence (P40763 whole entry): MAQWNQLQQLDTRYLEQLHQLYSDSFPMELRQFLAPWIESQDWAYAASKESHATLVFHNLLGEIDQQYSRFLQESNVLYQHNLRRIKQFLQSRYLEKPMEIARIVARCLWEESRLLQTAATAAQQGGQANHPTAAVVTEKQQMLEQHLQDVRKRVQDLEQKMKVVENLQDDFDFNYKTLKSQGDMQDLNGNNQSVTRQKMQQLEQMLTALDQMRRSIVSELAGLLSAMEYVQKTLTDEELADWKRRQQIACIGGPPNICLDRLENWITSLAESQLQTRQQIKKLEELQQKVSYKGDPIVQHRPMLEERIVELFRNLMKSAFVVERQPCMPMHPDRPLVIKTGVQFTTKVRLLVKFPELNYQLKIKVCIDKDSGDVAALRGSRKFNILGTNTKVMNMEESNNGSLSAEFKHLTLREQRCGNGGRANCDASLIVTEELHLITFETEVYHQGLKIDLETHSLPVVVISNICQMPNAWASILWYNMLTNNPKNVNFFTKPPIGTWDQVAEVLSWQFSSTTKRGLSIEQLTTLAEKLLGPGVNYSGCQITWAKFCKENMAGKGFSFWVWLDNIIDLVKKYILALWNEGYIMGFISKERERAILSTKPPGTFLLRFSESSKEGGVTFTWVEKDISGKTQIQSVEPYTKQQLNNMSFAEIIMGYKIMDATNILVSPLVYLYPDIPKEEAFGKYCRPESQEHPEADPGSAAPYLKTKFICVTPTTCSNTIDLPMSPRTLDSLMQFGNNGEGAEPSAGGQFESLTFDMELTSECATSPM

In the case of `CC(C)(C)[Si](C)(C)O[C@@H]1COC(=O)/C1=C/C[C@@H]1[C@]2(CC[C@H]3[C@@]1(C)CCC(=O)[C@@]3(C)CO)CO2`, the Activity entry in the series on Mus musculus [1] is “Non-Toxic”. In series [2], the inhibition entry is “inactive”. In addition, the result in the series with Mus musculus [3], in the series on Mus musculus [4], in the series with Mus musculus [7] and in the series with Mus musculus [10] was inactive. Further, the outcome with Mus musculus [5] and with Mus musculus [8] was Active. For the same molecule, the EC50 is 5.9 µM in series [6] and 3.95 µM in [12]. Further, the inhibition was less than 50% in series [9] and more than 50% in series [11]. This molecule yielded a CC10 in the series with AD293 of more than 10 µM.
